From paper PMC4687050 (Nature chemical biology, 2014)
“Also recorded” adds a separate entry of the source. Values belong to the compound of their own block, whether it stands above or below them.

Key:
ERK1 [1] = biological target: T1, ERK1 (Homo sapiens, UniProt P27361); assay: Enzymatic IC50 assay; format: biochemical
[2] = biological target: Cdc2-like kinase 2 (CLK2) (Homo sapiens, UniProt P49760); assay: Enzymatic IC50 assay; format: biochemical
CSNK2A2 = CSNK2A2 (Homo sapiens, UniProt P19784); assay: Enzymatic IC50 assay; format: biochemical
JNK3 = JNK3 (Homo sapiens, UniProt P53779); assay: Enzymatic IC50 assay; format: biochemical
ERK1 [3] = biological target: T1, ERK1; assay: Isothermal titration calorimetry; format: binding; details: ITC
ERK2 = ERK2 (Homo sapiens, UniProt P28482); assay: Isothermal titration calorimetry; format: binding; details: ITC
ERK1/2 = assay: Bio-layer interferometry binding kinetics; design: species or system human; details: BLI, 25 °C
Outline: (§1)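 Kinetics by bio-layer interferometry at 25 °C in 20 mM HEPES pH 7.5, 150 mM NaCl, 0.5 mM TCEP. Biotinylated kinases were captured on streptavidin biosensors. Association and dissociation phases ran 600 s each over several compound concentrations. Controls were protein-coated sensors without compound and uncoated sensors with compound. Data were double-referenced and fitted for binding constants.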

[4] = test system: CLK1, CLK2, JNK2, CSNK2A1/A2, DRAK1 and TTK; assay: Bio-layer interferometry binding kinetics on off-targets; design: species or system human; details: BLI, 25 °C
Outline: as §1

ERK2 mutants = assay: Bio-layer interferometry binding kinetics on ERK2 mutants; design: species or system human
V-C8 cells = assay: Cell viability of BRCA2-deficient versus BRCA2-complemented cells; format: cell-based, hamster; details: three-day exposure
Outline: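 They were exposed to test compound for three days over a concentration range, then incubated 2 h in resazurin-containing medium; fluorescence was read at 590 nm.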

MDA-MB 231 cells = assay: Growth of cells with doxycycline-induced BRCA2 shRNA depletion; format: cell-based, human
Outline: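 MDA-MB-231 cells carrying a doxycycline-inducible BRCA2 shRNA were seeded at 2500 cells/well in DMEM/10% FBS with penicillin/streptomycin and treated with ERK inhibitors over a concentration range. Cell number was read after 2 h in resazurin-containing medium, by fluorescence at 590 nm.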

HEK293T cells = assay: Cell survival of BRCA2 siRNA knock-down cells; format: cell-based, human
Outline: (§2)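 HEK293T cells were reverse-transfected with 40 nM siRNA per plate (Dharmafect 1), with GFP siRNA as control, then reseeded after overnight incubation. They were transfected again on day 3. For the RAD51 arm, knockdown was verified by Western blot at 12 h and day 6, with six-day compound exposure. Cells were grown in DMEM/10% FBS; viability was read by resazurin incubation for 2 h, fluorescence at 590 nm.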

[5] = test system: MDA-MB-231 cells (pERK, pRSK1, pETS1); assay: ERK signalling after inhibitor wash-out, Western blotting; format: cell-based, human; details: 500 nM for 4 hours
Outline: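 MDA-MB-231 cells in DMEM/10% FBS with penicillin/streptomycin were treated with ERK inhibitor for 4 h, washed twice in PBS and released into fresh medium for 0.5, 1 and 2 h. Cells were trypsinised and lysed in SDS loading buffer with sonication. Equal protein was immunoblotted for pERK, pRSK and pETS1, with total ERK1/2, GAPDH or α-tubulin as loading controls. Band intensities were normalised to DMSO-treated cells.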

[6] = test system: HEK293T cells lacking RAD51; assay: Cell viability of RAD51 siRNA-depleted cells; format: cell-based, human; details: six-day exposure
Outline: as §2

T1 sequence (P27361 whole entry): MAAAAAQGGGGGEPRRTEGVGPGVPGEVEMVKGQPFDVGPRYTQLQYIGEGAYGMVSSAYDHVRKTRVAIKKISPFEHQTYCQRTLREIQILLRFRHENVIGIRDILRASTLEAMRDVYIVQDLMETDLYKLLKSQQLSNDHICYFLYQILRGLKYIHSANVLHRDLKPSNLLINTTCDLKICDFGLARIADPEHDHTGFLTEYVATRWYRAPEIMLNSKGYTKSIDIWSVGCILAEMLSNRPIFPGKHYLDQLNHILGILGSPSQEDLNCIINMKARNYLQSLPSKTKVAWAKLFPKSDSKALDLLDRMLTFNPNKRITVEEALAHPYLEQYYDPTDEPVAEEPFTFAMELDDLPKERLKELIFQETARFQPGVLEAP
Sequence of Cdc2-like kinase 2 (CLK2) (P49760 whole entry): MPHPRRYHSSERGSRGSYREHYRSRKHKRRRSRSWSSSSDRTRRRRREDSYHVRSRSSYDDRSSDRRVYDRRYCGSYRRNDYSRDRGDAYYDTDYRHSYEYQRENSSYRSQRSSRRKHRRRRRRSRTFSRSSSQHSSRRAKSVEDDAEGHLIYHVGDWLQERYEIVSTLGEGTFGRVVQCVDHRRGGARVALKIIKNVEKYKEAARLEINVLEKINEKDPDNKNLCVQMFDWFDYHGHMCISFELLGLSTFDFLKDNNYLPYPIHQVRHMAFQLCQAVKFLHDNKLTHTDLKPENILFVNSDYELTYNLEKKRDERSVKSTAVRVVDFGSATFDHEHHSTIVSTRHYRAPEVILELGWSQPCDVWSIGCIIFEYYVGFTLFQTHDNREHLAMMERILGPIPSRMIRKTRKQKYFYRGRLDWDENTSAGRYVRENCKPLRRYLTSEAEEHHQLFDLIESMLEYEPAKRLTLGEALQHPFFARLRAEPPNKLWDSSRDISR
Sequence of CSNK2A2 (P19784 whole entry): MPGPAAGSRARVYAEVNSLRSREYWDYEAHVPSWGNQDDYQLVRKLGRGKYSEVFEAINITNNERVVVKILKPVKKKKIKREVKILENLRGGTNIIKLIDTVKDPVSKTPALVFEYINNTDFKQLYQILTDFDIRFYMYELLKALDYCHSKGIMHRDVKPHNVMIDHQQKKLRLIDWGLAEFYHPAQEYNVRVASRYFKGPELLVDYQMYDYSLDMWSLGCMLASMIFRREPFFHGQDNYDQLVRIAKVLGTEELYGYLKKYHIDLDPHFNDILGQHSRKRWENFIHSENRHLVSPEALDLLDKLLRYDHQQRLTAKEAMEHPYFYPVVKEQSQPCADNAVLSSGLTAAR
Sequence of ERK2 (P28482 whole entry): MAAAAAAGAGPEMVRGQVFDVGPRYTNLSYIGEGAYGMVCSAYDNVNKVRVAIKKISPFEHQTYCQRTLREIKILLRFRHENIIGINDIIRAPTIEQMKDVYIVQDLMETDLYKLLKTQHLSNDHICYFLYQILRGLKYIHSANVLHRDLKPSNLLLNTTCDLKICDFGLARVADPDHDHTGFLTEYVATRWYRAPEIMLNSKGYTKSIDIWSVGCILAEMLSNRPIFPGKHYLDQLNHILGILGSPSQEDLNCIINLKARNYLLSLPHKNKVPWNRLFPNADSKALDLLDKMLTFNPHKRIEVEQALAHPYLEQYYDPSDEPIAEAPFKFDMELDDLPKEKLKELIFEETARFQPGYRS
Sequence of JNK3 (P53779 whole entry): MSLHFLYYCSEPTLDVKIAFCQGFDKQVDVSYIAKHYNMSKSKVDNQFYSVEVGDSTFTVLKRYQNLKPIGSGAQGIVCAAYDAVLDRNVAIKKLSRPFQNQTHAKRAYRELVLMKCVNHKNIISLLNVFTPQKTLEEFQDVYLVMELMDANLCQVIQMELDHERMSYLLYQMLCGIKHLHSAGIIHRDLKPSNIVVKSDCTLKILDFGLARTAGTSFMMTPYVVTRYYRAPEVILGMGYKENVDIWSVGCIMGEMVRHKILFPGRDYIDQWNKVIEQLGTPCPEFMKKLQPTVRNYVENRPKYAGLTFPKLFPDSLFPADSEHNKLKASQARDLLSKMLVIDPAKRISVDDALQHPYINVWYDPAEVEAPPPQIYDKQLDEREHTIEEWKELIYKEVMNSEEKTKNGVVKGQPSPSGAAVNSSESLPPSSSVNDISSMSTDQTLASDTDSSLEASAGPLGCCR

Compound: O=C(Nc1ccc2[nH]nc(-c3ccncc3)c2c1)[C@@H]1CCN(CC(=O)N2CCN(c3ccc(-c4ncccn4)cc3)CC2)C1 [SCH772984]
- IC50 (ERK1 [1]): 8.3 nM
- IC50 [2]: 104 nM
- IC50 in the enzymatic assay (CSNK2A2): no activity
- IC50 (JNK3): 632 nM
- binding enthalpy change (ERK1 [3]): about −20 kcal/mol
- binding enthalpy change (ERK2): about −20 kcal/mol
- binding kinetics (association and dissociation) (ERK1/2): slow binding kinetics
- binding kinetics (association and dissociation) [4]: fast association and dissociation rates
- binding kinetics (ERK2 mutants; listed as SCH771984): retained slow association and dissociation kinetics; also recorded: still showed slow binding kinetics
- cell survival of BRCA2-deficient compared with BRCA2-complemented cells (V-C8 cells): significant reduction in cell survival
- sensitization by BRCA2 knockdown (MDA-MB 231 cells): sensitized
- sensitization by BRCA2 knockdown (HEK293T cells): sensitized

- binding kinetics (association and dissociation) (ERK1/2): fast kinetic behaviours
Compound: Nc1[nH]nc2nnc(-c3c(-c4ccccc4)nn4ccccc34)cc12 [FR180204]
- pRSK1 inhibition [5]: not see a strong effect

- binding kinetics (association and dissociation) (ERK1/2): fast kinetic behaviours
Compound: Nc1ncnc2c1c(I)cn2[C@@H]1O[C@H](CO)[C@@H](O)[C@H]1O [5-iTU, 5-iodotubercidin]

Compound: O=C(c1cc(Cc2n[nH]c(=O)c3ccccc23)ccc1F)N1CCN(C(=O)C2CC2)CC1 [olaparib]
- cell killing of RAD51-depleted relative to control cells [6]: specific elimination of RAD51-depleted cells

Compound: Cc1cnc(Nc2ccc(F)cc2Cl)nc1-c1c[nH]c(C(=O)N[C@H](CO)c2cccc(Cl)c2)c1 [VTX-11e]
- binding kinetics (association and dissociation) (ERK1/2): slow association and dissociation patterns
- dissociation half-life (ERK1/2; estimated): 35 to 46 min
- binding kinetics (ERK2 mutants; BLI, double mutants Y36Q/Y64K and Y36Q/Y64D): increase inhibitor off-rates further
- binding kinetics (ERK2 mutants; BLI, single mutants Y36Q and Y64K): significantly reduced inhibitor off-rates
- cell survival of BRCA2-deficient compared with BRCA2-complemented cells (V-C8 cells): Significant differences in cell survival
- cell killing of RAD51-depleted relative to control cells [6]: significant increase in cell killing
- sensitization by BRCA2 knockdown (HEK293T cells): sensitized
